This note sets out measurements from ChEMBL document CHEMBL4229360, “Antimalarial agents against both sexual and asexual parasites stages: structure-activity relationships and biological studies of the Malaria Box compound 1-[5-(4-bromo-2-chlorophenyl)furan-2-yl]-N-[(piperidin-4-yl)methyl]methanamine (MMV019918) and analogues” (Eur J Med Chem, 2018).

Data set [1] has as its system Plasmodium falciparum. As to the kind of experiment: Antiplasmodial activity against chloroquine-sensitive Plasmodium falciparum D10 after 72 hrs by lactate dehydrogenase assay. Conditions: D10, 72 h. The data set is classed as functional, organism-based. An outline of the steps:
(§1)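 Asynchronous blood-stage cultures at 1–1.5% parasitemia and 1% final hematocrit in human A+ RBCs, RPMI 1640 with 1% AlbuMax, hypoxanthine, HEPES and glutamine. Serial dilutions from DMSO stocks, final DMSO <1%. Incubated 72 h at 37 °C under 1% O₂/5% CO₂. IC50 is the mean of ≥3 experiments in duplicate.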

In data set [2] the test system is Plasmodium falciparum. As to the kind of experiment: Antiplasmodial activity against chloroquine-resistant Plasmodium falciparum W2 after 72 hrs by lactate dehydrogenase assay. It counts as functional, organism-based. Conditions: W2, 72 h. In short, it runs like this: as §1
The subject of data set [3] is Plasmodium falciparum. As to the kind of experiment: Gametocytocidal activity against Plasmodium falciparum 3D7 elo1-pfs16-CBG99 late-stage (4 to 5) gametocytes assessed as inhibition of parasite viability after 72 hrs by luciferase reporter assay. Conditions: 3D7 elo1-pfs16-CBG99, 72 h. It counts as functional, organism-based. In short, it runs like this:
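Transgenic 3D7elo1-pfs16-CBG99 gametocytes express CBG99 luciferase from the pfs16 promoter. Stage IV–V gametocytes (Giemsa-checked) were exposed at day 8–10 after NAG addition to serial dilutions in complete medium for 72 h. Samples at 2% haematocrit were then mixed 1:1 with D-luciferin (1 mM, pH 5.5 citrate) for 10 min and luminescence was read. IC50 came from non-linear regression, mean of ≥3 experiments in duplicate.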

Data set [4] has as its system Plasmodium falciparum. The data set is described as follows: Antiplasmodial activity against asexual blood stage Plasmodium falciparum NF54 after 72 hrs by SYBR green-based fluorometric analysis. The data set is classed as functional, organism-based. Conditions: NF54, 72 h. In short, it runs like this: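 Asexual NF54 seeded at 0.83% parasitaemia, 1.5% haematocrit, in RPMI1640 with 10% human serum. Serial dilutions, final DMSO 0.1%. Incubated 72 h at 37 °C under 3% O2, 4% CO2, then read by SYBR Green fluorescence.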

In data set [5] the test system is Plasmodium falciparum. As to the kind of experiment: Gametocytocidal activity against Plasmodium falciparum NF54 HGL gametocytes assessed as inhibition of parasite viability after 72 hrs by ONE-Glo reagent based luminescence assay. The data set is classed as functional, organism-based. An outline of the steps: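 NF54 gametocytes raised in 5% haematocrit RPMI1640/10% human serum, with 50 mM NAG on days 4–9. Mainly stage IV gametocytes isolated on day 11 by Percoll gradient and seeded at 5000 cells/well, final DMSO 0.1%. Incubated 72 h at 37 °C, 3% O2, 4% CO2; viability by ONE-Glo luminescence.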

A short description of data set [6]: Cytotoxicity against mouse NIH/3T3 cells after 24 hrs by neutral red uptake assay. The data set is classed as cell-based, NIH3T3. The settings on record: read-out: TC50. In short, it runs like this: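 NIH3T3 cells exposed for 24 h; viability by neutral red uptake. Mean of three experiments, six replicates each.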
Data set [7] has as its target T1, Phosphoethanolamine N-methyltransferase (Plasmodium falciparum) (UniProt Q8IDQ9).
T1 sequence (whole entry): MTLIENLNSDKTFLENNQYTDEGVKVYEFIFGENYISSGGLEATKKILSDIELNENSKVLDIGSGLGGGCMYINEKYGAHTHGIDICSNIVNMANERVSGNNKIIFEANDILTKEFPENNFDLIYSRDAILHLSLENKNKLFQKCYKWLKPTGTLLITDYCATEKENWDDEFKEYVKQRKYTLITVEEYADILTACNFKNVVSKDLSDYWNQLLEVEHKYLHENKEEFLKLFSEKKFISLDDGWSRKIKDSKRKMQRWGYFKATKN
The data set is described as follows: Inhibition of plasmodium falciparum phosphoethanolamine N-methyltransferase expressed in Escherichia coli assessed as remaining enzyme activity at 100 uM using phosphoethanolamine as substrate and [methyl-14C] SAM by radiochemical assay. In short, it runs like this: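 Recombinant PfPMT purified from E. coli, 2 μg per 100 μL reaction. Buffer 0.1 M HEPES-KOH pH 8.0, 2 mM Na2EDTA, 10% glycerol, 5% DMSO, with 30 μM SAM (100 nCi [methyl-14C]SAM) and 55 μM phosphoethanolamine; radiochemical read-out.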

Where only a bound is given, the exact number is not on record here.

In the case of `Oc1ccccc1-c1ccc(CNCC2CCNCC2)o1`, the IC50 was found to be 4.4 µM in data set [1]; 9.6 µM in data set [2]; 8.3 µM in data set [3]; 0.26 µM in data set [4]; 0.29 µM in data set [5]. Moreover, the CC50 at 24 h in data set [6] came out at 7 µM.

In the case of `Clc1ccc(-c2nnc(CNCC3CCNCC3)[nH]2)cc1`, the IC50 in data set [1], in data set [2] and in data set [3] was > 13 µM each time.

Turning to `COc1ccccc1-c1ccc(CNCC2CCNCC2)o1`, the 50% inhibitory concentration (IC50) in data set [1] was 10 µM; in data set [2], > 15 µM; in data set [3], 11.8 µM. Further, the CC50 at 24 h in data set [6] stood at 53 µM.

In the case of `Brc1ccc(-c2ccc(CNCC3CCNCC3)o2)cc1`, the IC50 in data set [1] worked out at 1.1 µM; in data set [2] it was 8 µM; in data set [3], 4.4 µM.

With `Brc1ccc2cc(CNCC3CCNCC3)sc2c1`, the IC50 came out at 1 µM in data set [1]; 1.5 µM in data set [2]; 1.4 µM in data set [3]; 0.73 µM in data set [4]; 0.053 µM in data set [5].

Turning to `c1ccc(-c2ccc(CNCC3CCNCC3)o2)cc1`, the 50% inhibitory concentration (IC50) turned out to be 3.5 µM in data set [1], 9.1 µM in data set [2] and 8.6 µM in data set [3].

Take `FC(F)(F)c1ccc(-c2cccc(CNCC3CCNCC3)n2)cc1`: the IC50 came to 0.46 µM in data set [1], 3.4 µM in data set [2] and 4 µM in data set [3].

Consider `Fc1ccc(-c2ccc(CNCC3CCNCC3)o2)cc1`, for which the figures for the IC50 in data set [1], in data set [2] and in data set [3] were 2.1 µM, 7.9 µM and 6 µM, respectively.

Take `Clc1ccc(-c2ccc(CNCC3CCNCC3)o2)c(Br)c1`: the half-inhibitory concentration (IC50) was found to be 0.51 µM in data set [1], 1.87 µM in data set [2] and 1.1 µM in data set [3]. The CC50 at 24 h in data set [6] was < 5 µM.

With `Clc1ccc(-c2ccc(CNCC3CCNCC3)s2)c(Br)c1`, the IC50 in data set [1] came to 0.53 µM; in data set [2], 1.4 µM; in data set [3], 0.83 µM; in data set [4], 0.42 µM; in data set [5], 0.028 µM. The CC50 at 24 h in data set [6] is < 5 µM.

Turning to `FC(F)(F)c1ccc(-c2ccc(CNCC3CCNCC3)o2)cc1`, the values for the IC50 in data set [1], in data set [2] and in data set [3] were 0.41 µM, 1.5 µM and 1.9 µM, respectively. The CC50 at 24 h in data set [6] amounted to 50 µM.

With `Clc1ccccc1-c1ccc(CNCC2CCNCC2)o1`, the half-maximal inhibitory concentration (IC50) was found to be 2.1 µM in data set [1], 4.3 µM in data set [2] and 5.9 µM in data set [3].

On to `CN(C)c1ccc2nc3ccc(N(C)C)cc3[s+]c2c1` [METHYLENE BLUE ANHYDROUS], for which, in data set [3], the IC50 is 0.03 µM.

As for `Clc1cc(-c2ccccc2)ccc1-c1ccc(CNCC2CCNCC2)o1`, the IC50 in data set [1] was found to be 1 µM; in data set [2] it was 3 µM; in data set [3], 1.4 µM. Also, in data set [6], the CC50 at 24 h was 5 µM.

Take `Clc1cc(Br)ccc1-c1ccc(CNCC2CCNCC2)s1`: the IC50 in data set [1] was 0.73 µM; in data set [2] it was 2.2 µM; in data set [3], 0.85 µM; in data set [4], 0.28 µM; in data set [5], 0.02 µM. Also, in data set [6], the CC50 at 24 h was < 5 µM.

Take `N#Cc1ccc(-c2ccc(CNCC3CCNCC3)o2)cc1`: the figures for the IC50 in data set [1], in data set [2] and in data set [3] were 1.1 µM, 6.3 µM and 18.4 µM, respectively. Besides, in data set [7], the Activity came out at 73.2%.

As for `Clc1ccc(-c2nnc(CNCC3CCNCC3)o2)c(Br)c1`, the half-inhibitory concentration (IC50) in data set [1] is > 13 µM; in data set [2], 7.9 µM; in data set [3] it was > 26 µM.

For `CN(C)CCCNCc1ccc(-c2ccc(Br)cc2Cl)o1`, the half-inhibitory concentration (IC50) in data set [1] stood at 1.2 µM; in data set [2] it was 1.4 µM; in data set [3], 1.1 µM. For the same compound, the CC50 at 24 h in data set [6] was 5 µM.

With `C[N+](C)(CCCNCc1ccc(-c2ccc(Cl)cc2Br)o1)Cc1ccccc1`, the IC50 in data set [1] was determined as 0.55 µM; in data set [2] it was 0.66 µM; in data set [3], 4.8 µM. The Activity in data set [7] amounted to 95.8%.

Take `C[N+](C)(C)CCCNCc1ccc(-c2ccc(Cl)cc2Br)o1`: the IC50 is 2.5 µM in data set [1], 5.5 µM in data set [2] and > 24 µM in data set [3].
